What all share (format): functional, cell-based
Assay [1] concerns MCF7. The assay is described as follows: Cytotoxicity against human MCF7 cells after 48 hrs by alamar blue assay. The following applies: MCF7, 48 h. The essentials:
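MCF-7, a human breast cancer cell line.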
For orientation: Resazurin is reduced to fluorescent resorufin, in cell work by metabolically active cells.

Assay [2] has as its system CCRF-CEM. Nature of the assay: Cytotoxicity against human CEM cells after 48 hrs by alamar blue assay. In a few lines: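 CEM, a human leukemia cell line.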
The test system of assay [3] is HT-29. The assay is described as follows: Cytotoxicity against human HT-29 cells after 48 hrs by alamar blue assay. The conditions noted are these: HT-29, 48 h. In a few lines:
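HT-29, a human colon cancer cell line.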

Assay [4] concerns NCI-H460. The assay is described as follows: Cytotoxicity against human NCI-H460 cells after 48 hrs by alamar blue assay. The following applies: NCI-H460, 48 h. The essentials:
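H460, a human lung cancer cell line.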

Each structure is given as a SMILES string.

As to `COc1cc(O)c2c(=O)cc(-c3ccc(O)cc3)oc2c1[C@H]1CC(=O)[C@H](O)[C@@H](C)O1` [ACICULATINONE], the IC50 was determined as 18.4 µM in assay [1], 13.3 µM in assay [2], 11.6 µM in assay [3] and 18.1 µM in assay [4].
Take `C[C@H]1O[C@@H](c2c(O)cc(O)c3c(=O)cc(-c4ccc(O)cc4)oc23)C[C@H](O)[C@H]1O`: the IC50 is 75 µM in assay [1], 2.58 µM in assay [2], 10 µM in assay [3] and 12 µM in assay [4].
For `C[C@H]1O[C@@H](c2c(O)cc(O)c3c(=O)cc(-c4ccc(O)cc4)oc23)C[C@H](O)[C@@H]1O` the same measures were 6.35 µM, 4.42 µM, 25.3 µM and 18.2 µM.
Turning to `COc1cccc2c1C(=O)c1c(O)c3c(c(O)c1C2=O)C[C@@](O)(C(=O)CO)C[C@@H]3O[C@H]1C[C@H](N)[C@H](O)[C@H](C)O1` [DOXORUBICIN], the IC50 in assay [1] is 2.5 µM; in assay [3] it was 6.04 µM.
Regarding `COc1cc(O)c2c(=O)cc(-c3ccc(O[C@@H]4O[C@H](CO)[C@@H](O)[C@H](O)[C@H]4O)cc3)oc2c1[C@H]1C[C@H](O)[C@H](O)[C@@H](C)O1`, the IC50 in assay [1], in assay [2], in assay [3] and in assay [4] was greater than 100 µM throughout.
As for `COc1cc(O)c2c(=O)cc(-c3ccc(O)cc3)oc2c1[C@H]1C[C@H](O)[C@H](O)[C@@H](C)O1` [ACICULATIN], the IC50 in assay [1] was found to be 3.16 µM; in assay [2], 2.65 µM; in assay [3] it was 26 µM; in assay [4], 46.9 µM.

Broadly, the IC50 is the midpoint of a concentration-inhibition curve. The low end stands for higher potency, the high end for lower potency.

The record behind these values is ChEMBL document CHEMBL2010774, “Cytotoxic apigenin derivatives from Chrysopogon aciculatis” (J Nat Prod, 2012).
